Experimental data gathered from unrelated publications.
Each line is one published result; the experiments were not run side by side.
IAPP: Islet amyloid polypeptide (IAPP, Homo sapiens, UniProt P10997)
AMY2: Pancreatic alpha-amylase (AMY2, Sus scrofa, UniProt P00690)
malE: malE (Escherichia coli, UniProt P0AEX9)

COc1ccc(-c2cc(=O)c3c(OC)c(OC)c(OC)cc3o2)cc1OC
Kd (IAPP; binding, ITC): 3.06 µM

CC(=O)Nc1ccc(Nc2nc(-c3sc(N)nc3C)cs2)cc1
IC50 (Lysyl oxidase homolog 2 (LOXL2, Homo sapiens, UniProt Q9Y4K0); enzyme activity, inhibitor, fluorescence; with preincubation): 0.95 µM

CC(C)(C)OC(=O)N1CCN(Cc2ccn(Cc3ccc(Cl)cc3)c(=O)c2O)CC1
IC50 (Lysine-specific demethylase 4D (KDM4D, Homo sapiens, UniProt Q6B0I6); enzyme activity, inhibitor): 3.35 µM

COc1ccc(-c2cc(=O)c3c(OC)c(OC)c(OC)c(OC)c3o2)cc1OC
Kd (IAPP; binding, ITC): 2.79 µM

FC(F)(F)c1ccc(/C=N/N=C/c2ccc(C(F)(F)F)cc2)cc1
IC50 (AMY2; enzyme activity, inhibitor): 270 µM

OC[C@@H](O)[C@@H](O[C@H]1O[C@H](CO)[C@@H](O[C@H]2O[C@H](CO)[C@@H](O[C@H]3O[C@H](CO)[C@@H](O)[C@H](O)[C@H]3O)[C@H](O)[C@H]2O)[C@H](O)[C@H]1O)[C@H](O)[C@@H](O)CO
Kd (malE; binding, ITC): 4.44 µM

Clc1ccccc1/C=N/N=C/c1ccccc1Cl
IC50 (AMY2; enzyme activity, inhibitor): 478 µM

CCCc1ccc(O)c(OC)c1
EC50 (OR8H1 (Homo sapiens, UniProt Q8NGG4); cAMP, agonist, luciferase): > 600 µM

C[C@H]1O[C@H](O[C@H]2[C@H](O)[C@@H](O)[C@@H](O[C@H]3[C@H](O)[C@@H](O)C(O)O[C@@H]3CO)O[C@@H]2CO)[C@H](O)[C@@H](O)[C@@H]1N[C@H]1C=C(CO)[C@@H](O)[C@H](O)[C@H]1O (stereo partly drawn)
Kd (malE; binding, ITC): 0.36 µM
